According to ChEMBL document CHEMBL2046336, “Structure-activity relationships of saponin derivatives: a series of entry inhibitors for highly pathogenic H5N1 influenza virus” (Eur J Med Chem, 2012):
The source made the active and inactive calls. The calls are words filed in the database; no cut-off is given here.

Tests used:
Assay type in all cases: cell-based
[1] = Inhibition of Influenza A virus (A/Bar-headed Goose/Qinghai/59/05(H5N1)) hemagglutininin-mediated viral entry into human A549 cells after 48 hrs postinfection by luminometric analysis
Procedure, shortened: (§1)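 A549 cells seeded at 5 × 10⁴ per well; test compounds added 15 min before HIV-luc pseudovirions bearing the H5N1 HA (Qinghai or Viet Nam strain) or VSV-G envelope, then incubated. Pseudovirion supernatants were filtered and used directly for infection.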

A549 [2] = experiment: Cytotoxicity against human A549 cells after 48 hrs; settings: a549, 48 h
[3] = Inhibition of Influenza A virus (A/Viet Nam/1203/2004(H5N1)) hemagglutininin-mediated viral entry into human A549 cells after 48 hrs postinfection by luminometric analysis; procedure, shortened: as §1
A549 [4] = experiment: Inhibition of Vesicular stomatitis virus envelope glycoprotein-mediated viral entry into human A549 cells after 48 hrs postinfection by luminometric analysis; procedure, shortened: as §1

## CO[C@@H]1[C@@H](O[C@@H]2O[C@@H](C)[C@H](O)[C@@H](O)[C@H]2O)[C@H](O[C@H]2CC[C@@]3(C)[C@H](C2)[C@@H](O)C[C@@H]2[C@@H]3CC[C@]3(C)[C@@H]4[C@H](C[C@@H]23)O[C@]2(CC[C@@H](C)CO2)[C@H]4C)O[C@H](CO)[C@H]1O[C@@H]1O[C@@H](C)[C@H](O)[C@@H](O)[C@H]1O
[1]
  IC50: 25 µM
A549 [2]
  Activity: Non-toxic
[3]
  IC50: 13 µM
A549 [4]
  inhibition: inactive

## C[C@@H]1CC[C@@]2(OC1)O[C@H]1C[C@H]3[C@@H]4C[C@H](O)[C@H]5C[C@@H](O[C@@H]6O[C@H](CO)[C@@H](O[C@@H]7OC[C@H](O)[C@H](O)[C@H]7O)[C@H](O)[C@H]6O[C@@H]6OC[C@H](O)[C@H](O)[C@H]6O)CC[C@]5(C)[C@H]4CC[C@]3(C)[C@H]1[C@@H]2C
[1]
  IC50: > 50 µM
A549 [2]
  Activity: Non-toxic
[3]
  IC50: > 50 µM
A549 [4]
  inhibition: inactive

## CCS[C@@H]1O[C@H](CO)[C@@H](O[C@@H]2O[C@@H](C)[C@H](O)[C@@H](O)[C@H]2O)[C@H](O)[C@H]1O[C@@H]1O[C@@H](C)[C@H](O)[C@@H](O)[C@H]1O
[1]
  IC50: > 50 µM
A549 [2]
  Activity: Non-toxic
[3]
  IC50: > 50 µM
A549 [4]
  inhibition: inactive

## C[C@@H]1CC[C@@]2(OC1)O[C@H]1C[C@H]3[C@@H]4C[C@@H](O)[C@H]5C[C@@H](O[C@@H]6O[C@H](CO)[C@@H](O[C@@H]7O[C@@H](C)[C@H](O)[C@@H](O)[C@H]7O)[C@H](O)[C@H]6O[C@@H]6O[C@@H](C)[C@H](O)[C@@H](O)[C@H]6O)CC[C@]5(C)[C@H]4CC[C@]3(C)[C@H]1[C@@H]2C
[1]
  IC50: 18 µM
A549 [2]
  Activity: Non-toxic
[3]
  IC50: 11 µM
A549 [4]
  inhibition: inactive

## COC(=O)[C@]12CC[C@@H](C)[C@H](C)[C@H]1C1=CC[C@@H]3[C@@]4(C)CC[C@H](O[C@@H]5O[C@H](CO)[C@@H](O[C@@H]6O[C@@H](C)[C@H](O)[C@@H](O)[C@H]6O)[C@H](O)[C@H]5O[C@@H]5O[C@@H](C)[C@H](O)[C@@H](O)[C@H]5O)C(C)(C)[C@@H]4CC[C@@]3(C)[C@]1(C)CC2
[1]
  IC50: 6 µM
A549 [2]
  Activity: Non-toxic
[3]
  IC50: 8.5 µM
A549 [4]
  inhibition: inactive

## CO[C@@H]1[C@@H](O)[C@@H](O)[C@H](O[C@H]2[C@H](O[C@H]3CC[C@@]4(C)[C@H](C3)[C@@H](O)C[C@@H]3[C@@H]4CC[C@]4(C)[C@@H]5[C@H](C[C@@H]34)O[C@]3(CC[C@@H](C)CO3)[C@H]5C)O[C@H](CO)[C@@H](O[C@@H]3O[C@@H](C)[C@H](OC)[C@@H](O)[C@H]3O)[C@@H]2O)O[C@H]1C
A549 [2]
  Activity: Non-toxic
[3]
  IC50: 24 µM
A549 [4]
  inhibition: inactive

## C[C@@H]1CC[C@@]2(OC1)O[C@H]1C[C@H]3[C@@H]4C[C@H](O[C@@H]5O[C@@H](C)[C@H](O)[C@@H](O)[C@H]5O)[C@H]5C[C@@H](O[C@@H]6O[C@H](CO)[C@@H](O[C@@H]7O[C@@H](C)[C@H](O)[C@@H](O)[C@H]7O)[C@H](O)[C@H]6O[C@@H]6O[C@@H](C)[C@H](O)[C@@H](O)[C@H]6O)CC[C@]5(C)[C@H]4CC[C@]3(C)[C@H]1[C@@H]2C
[1]
  IC50: > 50 µM
A549 [2]
  Activity: Non-toxic
[3]
  IC50: > 50 µM
A549 [4]
  inhibition: inactive

## C[C@@H]1CC[C@@]2(OC1)O[C@H]1C[C@H]3[C@@H]4C[C@H](O)[C@H]5C[C@@H](O[C@@H]6O[C@H](CO)[C@@H](O[C@@H]7O[C@@H](C)[C@H](O)[C@@H](O)[C@H]7O)[C@H](O)[C@H]6O[C@@H]6O[C@@H](C)[C@H](O)[C@@H](O)[C@H]6O)CC[C@]5(C)[C@H]4CC[C@]3(C)[C@H]1[C@@H]2C
[1]
  IC50: 7.2 µM
A549 [2]
  Activity: Non-toxic
[3]
  IC50: 7.8 µM
A549 [4]
  inhibition: inactive

## COC[C@H]1O[C@@H](O[C@H]2CC[C@@]3(C)[C@H](C2)[C@@H](O)C[C@@H]2[C@@H]3CC[C@]3(C)[C@@H]4[C@H](C[C@@H]23)O[C@]2(CC[C@@H](C)CO2)[C@H]4C)[C@H](O[C@@H]2O[C@@H](C)[C@H](O)[C@@H](O)[C@H]2O)[C@@H](O)[C@@H]1O[C@@H]1O[C@@H](C)[C@H](O)[C@@H](O)[C@H]1O
[1]
  IC50: 12 µM
A549 [2]
  Activity: Non-toxic
[3]
  IC50: 9 µM
A549 [4]
  inhibition: inactive

## CC(=O)O[C@H]1C[C@@H]2[C@H](CC[C@]3(C)[C@@H]4[C@H](C[C@@H]23)O[C@]2(CC[C@@H](C)CO2)[C@H]4C)[C@@]2(C)CC[C@H](O[C@@H]3O[C@H](CO)[C@@H](O[C@@H]4O[C@@H](C)[C@H](O)[C@@H](O)[C@H]4O)[C@H](O)[C@H]3O[C@@H]3O[C@@H](C)[C@H](O)[C@@H](O)[C@H]3O)C[C@H]12
[1]
  IC50: 7.6 µM
A549 [2]
  Activity: Non-toxic
[3]
  IC50: 9.3 µM
A549 [4]
  inhibition: inactive

## C[C@@H]1CC[C@@]2(OC1)O[C@H]1C[C@H]3[C@@H]4C[C@H](O)[C@H]5C[C@@H](O)CC[C@]5(C)[C@H]4CC[C@]3(C)[C@H]1[C@@H]2C [CHLOROGENIN]
[1]
  IC50: > 50 µM
[3]
  IC50: > 50 µM

## CO[C@@H]1[C@@H](O)[C@H](C)O[C@@H](O[C@H]2[C@H](O[C@H]3CC[C@@]4(C)[C@H](C3)[C@@H](O)C[C@@H]3[C@@H]4CC[C@]4(C)[C@@H]5[C@H](C[C@@H]34)O[C@]3(CC[C@@H](C)CO3)[C@H]5C)O[C@H](CO)[C@@H](O[C@@H]3O[C@@H](C)[C@H](O)[C@@H](OC)[C@H]3O)[C@@H]2O)[C@@H]1O
[1]
  IC50: 28 µM
A549 [2]
  Activity: Non-toxic
[3]
  IC50: 16 µM
A549 [4]
  inhibition: inactive

## C[C@@H]1CC[C@@]2(OC1)O[C@H]1C[C@H]3[C@@H]4CC(=O)[C@H]5C[C@@H](O[C@@H]6O[C@H](CO)[C@@H](O[C@@H]7O[C@@H](C)[C@H](O)[C@@H](O)[C@H]7O)[C@H](O)[C@H]6O[C@@H]6O[C@@H](C)[C@H](O)[C@@H](O)[C@H]6O)CC[C@]5(C)[C@H]4CC[C@]3(C)[C@H]1[C@@H]2C
[1]
  IC50: 20 µM
A549 [2]
  Activity: Non-toxic
[3]
  IC50: 12 µM
A549 [4]
  inhibition: inactive

## C[C@@H]1O[C@@H](O[C@H]2[C@H](O)[C@@H](O[C@@H]3O[C@@H](C)[C@H](O)[C@@H](O)[C@H]3O)C(O)O[C@@H]2CO)[C@H](O)[C@H](O)[C@H]1O (some centres not stated) [CHACOTRIOSE]
[1]
  IC50: > 50 µM
A549 [2]
  Activity: Non-toxic
[3]
  IC50: > 50 µM
A549 [4]
  inhibition: inactive

## CO[C@H]1[C@H](O[C@H]2[C@H](O[C@H]3CC[C@@]4(C)[C@H](C3)[C@@H](O)C[C@@H]3[C@@H]4CC[C@]4(C)[C@@H]5[C@H](C[C@@H]34)O[C@]3(CC[C@@H](C)CO3)[C@H]5C)O[C@H](CO)[C@@H](O[C@@H]3O[C@@H](C)[C@H](O)[C@@H](O)[C@H]3OC)[C@@H]2O)O[C@@H](C)[C@H](O)[C@H]1O
[1]
  IC50: 31 µM
A549 [2]
  Activity: Non-toxic
[3]
  IC50: 15 µM
A549 [4]
  inhibition: inactive
